According to ChEMBL document CHEMBL1152334, “Quassinoid inhibition of AP-1 function does not correlate with cytotoxicity or protein synthesis inhibition” (J Nat Prod, 2009):
pIC50: −log10 of the molar value. Activity calls are given as the source filed them. The rule behind the calls is not given here.

Columns and labels:
[1] = Growth inhibition of human NCI60 cells; assay type: functional
HeLa = assay: Inhibition of protein synthesis in human HeLa cells assessed as [35S]methionine incorporation into protein treated for 45 mins before [35S]methionine addition by Whatman paper analysis; assay type: functional, cell-based
[2] = Inhibition of protein synthesis in cell-free extract of mouse Krebs2 cells by SDS-PAGE; assay type: functional
Nucleic Acid = assay: Inhibition of TPA-induced SRE transfected in HEK293 cells at 0.1 to 10 uM treated 1 hr before TPA stimulation measured after 18 hrs by luciferase reporter gene assay; assay type: cell-based
Summary of the method: (§1)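 HEK293 cells were grown in DMEM with 10% FBS at 37 °C and 5% CO2. They were transiently transfected with a luciferase reporter (0.1 µg/well); reporters were AP-1 (four TRE consensus copies from GCN4), NF-κB (five responsive-element copies) or SRE. After 24 h, medium went to DMEM with 0.2% FBS. Cells were pretreated 1 h with compound or DMSO, then given TPA 10 ng/mL for 18 h. Firefly luciferase was read from passive-lysis lysates, TPA alone = 100%, in quadruplicate.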

[3] = target: Transcription factor Jun (Homo sapiens) (UniProt P05412); assay: Inhibition of TPA-induced AP1 transfected in HEK293 cells assessed as inhibition of […] reporter activity at 0.1 to 10 uM treated 1 hr before TPA stimulation measured after 18 hrs by luciferase reporter gene assay; assay type: cell-based; summary of the method: as §1
HEK293 = assay: Inhibition of TPA-induced NF-kappaB transfected in HEK293 cells at 0.1 to 10 uM treated 1 hr before TPA stimulation measured after 18 hrs by luciferase reporter gene assay; assay type: cell-based; summary of the method: as §1
[4] = Growth inhibition of human AP-1 beta-lactamase reporter screening assay cells at 1 uM; details: AP-1 reporter cells

Chain of Transcription factor Jun (Homo sapiens) (P05412 whole entry): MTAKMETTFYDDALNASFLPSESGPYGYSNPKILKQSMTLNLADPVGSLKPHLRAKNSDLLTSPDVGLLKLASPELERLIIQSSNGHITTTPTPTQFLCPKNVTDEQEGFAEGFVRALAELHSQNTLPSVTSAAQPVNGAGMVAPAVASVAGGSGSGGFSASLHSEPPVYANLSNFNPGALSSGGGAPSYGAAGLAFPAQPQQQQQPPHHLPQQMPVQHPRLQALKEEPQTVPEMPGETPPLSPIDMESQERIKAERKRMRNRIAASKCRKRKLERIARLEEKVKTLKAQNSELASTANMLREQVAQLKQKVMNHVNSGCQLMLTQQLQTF

Row | Structure (SMILES) | GI50 ([1]; Homo sapiens, NCI60) [nM] | other results
1 | COC(=O)[C@@]12OC[C@]34[C@H]([C@H](O)[C@@H]1O)[C@@]1(C)CC(=O)C(OC(C)=O)=C(C)[C@H]1C[C@H]3OC(=O)[C@@H](OC(=O)C=C(C)C)[C@@H]24 | 790 | 
2 | COC(=O)[C@@]12OC[C@]34[C@H]([C@@H](O)[C@@H]1O)[C@@]1(C)CC(=O)C(O)=C(C)[C@@H]1C[C@H]3OC(=O)[C@H](OC(=O)/C=C(\C)C(C)C)[C@@H]24 [BRUCEANTIN] | 5 | pIC50 (HeLa): 7.29; IC50 [2]: 410 nM
3 | CC[C@](C)(O)C(=O)O[C@H]1C(=O)O[C@@H]2C[C@H]3C(C)=CC(=O)[C@@H](O)[C@]3(C)[C@H]3[C@@]4(O)OC[C@]32[C@@H]1[C@@H](C)[C@H]4O (stereo in doubt) [GLAUCARUBINONE] |  | GI50 [1]: 21000 nM
4 | COC(=O)[C@@]12OC[C@]34[C@H]([C@@H](O)[C@@H]1O)[C@@]1(C)[C@H](O)C(=O)C=C(C)[C@@H]1C[C@H]3OC(=O)[C@H](OC(C)=O)[C@@H]24 [ISOBRUCEIN B] | 100 | 
5 | COC(=O)[C@@]12OC[C@]34[C@H]([C@@H](O)C1O)[C@@]1(C)CC(=O)C(OC(=O)/C=C(/c5ccccc5)C(F)(F)F)=C(C)[C@@H]1C[C@H]3OC(=O)[C@H](O)[C@H]42 (some centres undefined) | 7400 | 
6 | COC(=O)[C@@]12OC[C@]34[C@H]([C@@H](O)C1O)[C@@]1(C)CC(=O)C(O)=C(C)[C@@H]1C[C@H]3OC(=O)[C@H](OC(=O)/C=C(/c1ccccc1)C(F)(F)F)[C@H]42 (some centres undefined) | 3600 | 
7 | CC1=CC(=O)[C@@H](O)[C@]2(C)[C@H]3[C@]4(O)OC[C@]35[C@H]([C@@H](C)[C@H]4O)[C@@H](O)C(=O)O[C@@H]5C[C@@H]12 [GLAUCARUBOLONE] | 290 | 
8 | COC(=O)[C@]12OC[C@]34[C@H]([C@@H](O)[C@@H]1O)[C@@]1(C)CC(=O)C(O)=C(C)[C@@H]1C[C@H]3OC(=O)[C@H](OC(=O)C=C(C)C)[C@@H]24 [BRUSATOL] | 260 | pIC50 (HeLa): > 6.00; inhibition (Nucleic Acid): inactive; IC50 [2]: 230 nM; inhibition [3]: inactive; inhibition (HEK293): inactive
9 | COC(=O)[C@@]12OC[C@]34[C@H]([C@@H](O)[C@@H]1O)[C@@]1(C)C=C5OC(=O)C=C5[C@@H](C)[C@@H]1C[C@H]3OC(=O)[C@H](O)[C@@H]24 | 160 | 
10 | CC(C)=CC(=O)O[C@H]1C(=O)O[C@@H]2C[C@H]3C(C)=CC(=O)[C@@H](O)[C@]3(C)[C@H]3[C@@]4(O)OC[C@]32[C@@H]1[C@@H](C)[C@H]4O | 21 | 
11 | COC(=O)[C@@]12OC[C@]34[C@H]([C@@H](O)C1O)[C@@]1(C)CC(=O)C(OC(=O)CC(C)C(F)(F)F)=C(C)[C@@H]1C[C@H]3OC(=O)[C@H](O)[C@H]42 (some centres undefined) | 2900 | 
12 | CC[C@@](O)(CC(=O)O[C@@H]1C(=O)O[C@@H]2C[C@@H]3C(C)=CC(=O)[C@H](O)[C@]3(C)[C@H]3[C@]4(O)OC[C@]32[C@@H]1[C@@H](C)[C@H]4O)C(C)C [PENINSULARINONE] | 1 | 
13 | C=C1[C@@H](O)[C@@]2(O)OC[C@@]34[C@H]1[C@@H](OC(=O)C/C=C/CCCCCCCC)C(=O)O[C@@H]3C[C@H]1C(C)=CC(=O)[C@@H](O)[C@]1(C)[C@@H]24 | 24 | pIC50 (HeLa): < 5.70; IC50 [2]: <10000 nM
14 | CC[C@](C)(O)C(=O)O[C@H]1C(=O)O[C@@H]2C[C@H]3C(C)=CC(=O)[C@@H](O)[C@]3(C)[C@H]3[C@@]4(O)OC[C@]32[C@@H]1[C@@H](C)[C@H]4O (stereo in doubt; 4) [GLAUCARUBINONE] |  | pIC50 (HeLa): 6.57; IC50 [2]: 290 nM; inhibition at 1 µM [4]: < 25%; GI50 [1]: 1800 nM
15 | CC1=CC(=O)[C@H](O)[C@@]2(C)[C@@H]1C[C@H]1OC(=O)C(OC(=O)CC3=CCCC3)[C@H]3[C@@H](C)[C@@H](O)[C@]4(O)OC[C@]13[C@@H]42 (some centres undefined) | 40000 | 
16 | CC(=O)OC(C)(C)/C(C)=C/C(=O)O[C@H]1C(=O)O[C@@H]2C[C@H]3[C@H](C)C(=O)C(O[C@@H]4O[C@H](CO)[C@@H](O)[C@H](O)[C@H]4O)=C[C@]3(C)[C@H]3[C@@H](O)[C@H](O)[C@]4(C(=O)O)OC[C@]32[C@@H]14 [BRUCEOSIDE F] | 74000 | 
17 | C=C1[C@@H](O)[C@@]2(O)OC[C@@]34[C@H]1[C@@H](OC(=O)C/C=C(\C)CCCCC)C(=O)O[C@@H]3C[C@H]1C(C)=CC(=O)[C@@H](O)[C@]1(C)[C@@H]24 | 1.5 | 
18 | COC(=O)[C@]12OC[C@]34[C@H]([C@@H](O)[C@@H]1O)[C@@]1(C)C=C5OC(=O)C=C5[C@@H](C)[C@@H]1C[C@H]3OC(=O)[C@H](OC(C)=O)[C@@H]24 [SERGEOLIDE] | 3.8 | pIC50 (HeLa): > 6.00; IC50 [2]: 70 nM
19 | CC(=O)O[C@H]1C(=O)O[C@@H]2C[C@H]3C(C)=CC(=O)[C@@H](O)[C@]3(C)[C@H]3[C@]4(O)OC[C@]32[C@@H]1[C@@H](C)[C@H]4O [HOLACANTHONE] | 30 | 
20 | CC1=CC(=O)[C@H](O)[C@@]2(C)[C@@H]1C[C@H]1OC(=O)[C@@H](OC(=O)C(C)(C)CO)[C@@H]3[C@@H](C)[C@@H](O)[C@]4(O)OC[C@@]31[C@@H]42 | 95 | 
21 | COC(=O)[C@@]12OC[C@]34[C@H]([C@@H](O)C1O)[C@@]1(C)CC(=O)C(O)=C(C)[C@@H]1C[C@H]3OC(=O)[C@H](OC(=O)CC(C)C(F)(F)F)[C@H]42 (some centres undefined) | 28 | 
22 | COC1=C[C@@H](C)[C@@H]2C[C@H]3OC(=O)C[C@H]4C(C)=C(OC)C(=O)[C@H]([C@@]2(C)C1=O)[C@@]34C [QUASSIN] |  | pIC50 (HeLa): < 5.70; inhibition (Nucleic Acid): inactive; IC50 [2]: >30000 nM; inhibition [3]: inactive; inhibition (HEK293): inactive
23 | CC[C@@H](C)C(=O)O[C@H]1C(=O)O[C@@H]2C[C@H]3C(C)=CC(=O)[C@@H](O)[C@]3(C)[C@H]3[C@@H](O)[C@H](O)[C@]4(C)OC[C@]32[C@@H]14 [SIMALIKALACTONE D] | 39 | 
24 | CC(C)=CC(=O)O[C@@H]1[C@H]2C(C)=CC(=O)[C@@H](O)[C@]2(C)[C@H]2[C@@]3(O)OC[C@@]24[C@@H]1OC(=O)C[C@H]4[C@@H](C)[C@H]3O | 19 | 
25 | CC1=C[C@H](O)[C@@H](O)[C@]2(C)[C@H]3[C@@]4(O)OC[C@]35[C@H]([C@@H](C)[C@H]4O)[C@@H](O)C(=O)O[C@@H]5C[C@@H]12 [GLAUCARUBOL] | 41000 | pIC50 (HeLa): < 5.70; IC50 [2]: >30000 nM
26 | CC(C)CC(=O)O[C@H]1C(=O)O[C@@H]2C[C@H]3[C@H](C)C(=O)C(O[C@@H]4O[C@H](CO)[C@@H](O)[C@H](O)[C@H]4O)=C[C@]3(C)[C@H]3[C@@H](O)[C@H](O)[C@]4(C(=O)O)OC[C@]32[C@@H]14 [BRUCEOSIDE E] | 52000 | 
27 | C/C=C(\C)C(=O)O[C@@H]1[C@H]2C(C)=CC(=O)[C@@H](O)[C@]2(C)[C@H]2[C@@]3(O)OC[C@]24[C@H]([C@@H](C)[C@H]3O)[C@@H](OC(C)=O)C(=O)O[C@H]14 [HANNOAENONE] | 40 | 
28 | C=C1[C@@H](O)[C@]2(O)OC[C@@]34[C@H]1[C@@H](OC(=O)C/C=C/CCCCCCCC)C(=O)O[C@@H]3C[C@H]1C(C)=CC(=O)[C@@H](O)[C@]1(C)[C@@H]24 | 24 | 
29 | COC(=O)[C@]12OC[C@]34[C@H]([C@@H](O)[C@@H]1O)[C@@]1(C)[C@H](O)C(=O)C=C(C)[C@@H]1C[C@H]3OC(=O)[C@H](OC(=O)CC(C)C)[C@@H]24 [ISOBRUCEIN A] | 17 | 
